Results collected from several papers.
Each line is one published result; the experiments were not run side by side.
Cell line: PC-9
Effect on: cell growth or viability
Time: 72 h

| Structure (SMILES) | assay | setting | quantity | result |
| --- | --- | --- | --- | --- |
| O=C(NCc1cn(Cc2ccc(Cl)cc2)nn1)Nc1ccccc1Br | CCK-8 | 50 µM | viability | 127% |
| COc1ccc(NC(=O)NCc2cn(Cc3ccc(Br)cc3)nn2)cc1 | CCK-8 | 20 µM | viability | 100% |
| COc1ccc(NC(=O)Nc2nc3cc(-c4ccc5ncn(Cc6ccccc6)c(=O)c5c4)ccc3s2)cc1 | MTT | – | IC50 | > 20000 nM |
| COc1ccc(NC(=O)Nc2ccc(-c3cn(Cc4ccc(C)cc4)nn3)cc2)cc1 | CCK-8 | 50 µM | viability | 96% |
| O=C(NCc1cn(Cc2ccc(Br)cc2)nn1)Nc1ccccc1Br | CCK-8 | 20 µM | viability | 99.2% |
| COc1ccc(N(Cc2nc(-c3ccc(F)cc3)cs2)C(=O)CCCCCC(=O)NO)cc1 | MTT | – | IC50 | 730 nM |
| O=C(Nc1ccc(Cl)cc1)Nc1ccc(-c2cn(Cc3ccc(Br)cc3)nn2)cc1 | CCK-8 | 50 µM | viability | 80.4% |
| COc1ccc(NC(=O)Nc2ccc(-c3cn(Cc4ccc(Cl)cc4)nn3)cc2)cc1 | CCK-8 | 20 µM | viability | 91% |
| O=C(Nc1ccc(Cl)cc1)Nc1cccc(-c2cn(Cc3ccc(Cl)cc3)nn2)c1 | CCK-8 | 20 µM | viability | 95.4% |
| COc1ccc(C(=O)Nc2nc3cc(-c4ccc5ncn(Cc6ccccc6)c(=O)c5c4)ccc3s2)cc1 | MTT | – | IC50 | > 20000 nM |
| COc1ccc(NC(=O)Nc2ccc(-c3cn(Cc4ccc(Br)cc4)nn3)cc2)cc1 | CCK-8 | 20 µM | viability | 93% |
| CCCn1cnc2ccc(-c3ccc4sc(NC(=O)Nc5ccc(F)cc5)nc4c3)cc2c1=O | MTT | – | IC50 | 1510 nM |
| COc1ccc(N(Cc2csc(-c3ccc(C)cc3)n2)C(=O)CCCCCC(=O)NO)cc1 | MTT | – | IC50 | 460 nM |
| O=C(Nc1cccc(-c2cn(Cc3ccc(Br)cc3)nn2)c1)Nc1ccccc1Br | CCK-8 | 20 µM | viability | 128% |
| CCCCNC(=O)Nc1nc2cc(-c3ccc4ncn(Cc5ccccc5)c(=O)c4c3)ccc2s1 | MTT | – | IC50 | > 20000 nM |
| COc1ccc(NC(=O)Nc2cccc(-c3cn(Cc4ccc(C)cc4)nn3)c2)cc1 | CCK-8 | 50 µM | viability | 92.6% |
| O=C(Nc1ccc(Cl)cc1)Nc1nc2cc(-c3ccc4ncn(CCN5CCOCC5)c(=O)c4c3)ccc2s1 | MTT | – | IC50 | > 20000 nM |
| Cc1ccccc1Cn1cc(-c2cccc(NC(=O)Nc3ccc(F)cc3)c2)nn1 | CCK-8 | 20 µM | viability | 88.9% |
| O=C(Nc1nc2cc(-c3ccc4ncn(Cc5ccccc5)c(=O)c4c3)ccc2s1)c1ccccc1 | MTT | – | IC50 | > 20000 nM |
| O=C(Nc1cccc(-c2cn(Cc3ccc(Cl)cc3)nn2)c1)Nc1ccccc1Br | CCK-8 | 50 µM | viability | 107% |
